In the library only some 4% were active in any assay of this set; here they are far more common.
CHO parental Ca – counter-screen for OX1R antagonists: effect in parental CHO cells; parental CHO-K1, ATP-induced calcium, Fluo-8 fluorescence; inhibition, % at 5.6 µM; 0.63% of 330,000 active;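 active = inhibition above that plate's mean sample inhibition plus 3 SD, cut at about 26% in these data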;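 also: 0% = ATP-challenged DMSO wells and 100% = DMSO wells without ATP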
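Material: parental CHO cells / Compound: single nominal dose of 5.6 µM per compound / Signal: Fluo-8 fluorescence / Replicates: singlicate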
OX1R antag-1 – antagonists of human orexin 1 receptor. 0.43% of 330,000 active. CHO/OX1R cells, Fluo-8 calcium fluorescence, orexin A. inhibition, % at 5 µM. O43613. AID 434989;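 active = inhibition above its plate's threshold, mean inhibition of all tested compounds on the plate plus 3 SD, cut at about 37% in these data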;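 also: 0% = orexin A challenge wells and 100% = SB-334867-A antagonist wells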
TAAR1 agonist – human TAAR1 agonism; activation, % at 3 µM; AID 624467; 0.99% of 360,000 active; CHO RD-HGA16 TAAR1, Fluo-8 calcium fluorescence; vehicle wells 0%, saturating PEA agonist 100%; Q96RJ0;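 active = activation above the mean activation of all test compounds in the run plus 3 SD, cut at about 38% in these data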
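Signal – calcium-sensitive Fluo-8 signal, excitation 470-495, emission 515-575 nm · System – RD-HGA16 (CHO) cells co-expressing Gα16 and hTAAR1 · Incubation – 17-24 h seeding, 75 min 37 °C dye, 30 min RT · Compound dosing – 3 µM single concentration · Repeats – no replicates (n 1)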
OX1R antag-2 – OX1R (human) antagonism. O43613. OX1R-expressing cells, FRET antagonist read-out. inhibition, % at 6.6 µM. 1.8% of 330,000 active; in the data active = inhibition mostly above about 38%, no sharp cut-off; inactive = mostly below about 40%;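 also: 0% = agonist challenge alone and 100% = reference antagonist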
NTR1 ag – agonists of human neurotensin receptor NTR1 | 0.17% of 330,000 active | NTR1-U2OS beta-arrestin-GFP spot imaging, agonist mode | activation, % at 20 µM | P30989;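 active = activation at or above 40% of the spot to cytoplasm intensity ratio, with at least 20 cells analyzed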;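 also: 0% = DMSO without peptide and 100% = 100 nM NTR1 peptide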
Target sequence (P30989 whole entry, looked up): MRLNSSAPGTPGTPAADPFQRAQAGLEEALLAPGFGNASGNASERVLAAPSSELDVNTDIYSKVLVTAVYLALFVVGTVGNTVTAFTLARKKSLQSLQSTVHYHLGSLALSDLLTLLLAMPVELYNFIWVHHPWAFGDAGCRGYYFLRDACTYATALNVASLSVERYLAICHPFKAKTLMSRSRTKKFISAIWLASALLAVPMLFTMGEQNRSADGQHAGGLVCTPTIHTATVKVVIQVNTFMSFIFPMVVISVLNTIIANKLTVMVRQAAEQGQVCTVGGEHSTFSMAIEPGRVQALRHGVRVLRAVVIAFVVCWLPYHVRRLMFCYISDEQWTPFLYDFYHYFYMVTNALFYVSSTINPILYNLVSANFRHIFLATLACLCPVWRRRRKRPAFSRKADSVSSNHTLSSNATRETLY
TAAR1 antag – human TAAR1 antagonism; inhibition, % at 3 µM; CHO RD-HGA16 TAAR1, Fluo-8 calcium fluorescence, antagonist; 1.5% of 360,000 active; Q96RJ0;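 active = inhibition above a per-plate cutoff, the mean inhibition of test compounds on that plate plus 3 SD, cut at about 49% in these data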;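 also: 0% = DMSO plus EC80 beta-PEA response and 100% = DMSO alone without agonist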
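Test system: CHO RD-HGA16 cells bearing hTAAR1 | Reagent: β-PEA, EC80 | Compound dosing: 3 µM, single point | Schedule: Dye loading 75 min at 37 °C, then 30 min room temperature | Signal: Calcium fluorescence with Fluo-8 | Evaluation: Percent inhibition of PEA-evoked calcium signal, max/basal emission ratio | Control set: DMSO-only wells and EC80 β-PEA-stimulated wells | Repeats: Singlicate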
TAAR1 ag conf – human TAAR1 agonism, confirmed. activation, % at 3 µM. AID 651783. 82% of 2,400 active. shares compounds with TAAR1 agonist. CHO RD-HGA16 TAAR1, Fluo-8 calcium fluorescence; scaled: DMSO 0%, maximal phenethylamine 100%;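 active = activation above a cutoff set at the run's mean compound activation plus 3 SD, cut at about 39% in these data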
Ga16 nonsel ag – nonselective agonist in parental cells, TAAR1 agonist counter-screen; shares compounds with TAAR1 agonist; CHO-Ga16 parental, Fluo-8 calcium fluorescence; normalized to maximal ATP response, DMSO zero; activation, % at 3 µM; 50% of 2,400 active;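 active = activation above the run cutoff, the mean activation over all tested wells plus 3 SD, cut at about 12% in these data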;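 also: 0% = DMSO wells and 100% = maximal ATP response on the peak over basal ratio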
TAAR1 desens – counter-screen for human TAAR1 agonists: agonists that desensitize TAAR1; CHO RD-HGA16 hTAAR1, Fluo-8 calcium, beta-PEA response inhibition; 46% of 2,400 active; shares compounds with TAAR1 agonist; AID 651951; inhibition, % at 3 µM;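 active = inhibition above the run cutoff, the mean inhibition of all test compounds plus 3 SD, cut at about 49% in these data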;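 also: beta-PEA stimulus applied at its EC80; loss of beta-PEA calcium signal after compound pretreatment read as receptor desensitization; 0% = DMSO with beta-PEA at EC80 and 100% = DMSO alone without agonist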
Ga16 antag count – nonselective Ga16 antagonism, counter-screen. shares compounds with TAAR1 agonist. CHO-Ga16 ATP-induced calcium, Fluo-8 fluorescence. inhibition, % at 3 µM. 39% of 2,400 active;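 active = inhibition above the plate's mean compound inhibition plus 3 SD, computed per plate, cut at about 22% in these data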;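 also: 0% = EC80 ATP with DMSO and 100% = DMSO wells without ATP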
* hit, by the source's call; · = no result given.

SMILES | CHO parental Ca | OX1R antag-1 | TAAR1 agonist | OX1R antag-2 | NTR1 ag | TAAR1 antag | TAAR1 ag conf | Ga16 nonsel ag | TAAR1 desens | Ga16 antag count
C=CCn1c(=O)n(CC=C)c(=O)n(CC=C)c1=O | · | · | 0.2 | · | · | 13.6 | · | · | · | ·
Cc1cccc(NC2=NCC(=O)N2CCc2ccccc2)c1 | -11.8 | -16.2 | 86.2* | 18.5 | -0.8 | 51.2* | 106.2* | 4.8 | 84.7* | 1.8
COc1ccc(C(=O)NNC(=S)NC(=O)c2ccc(OC)cc2)cc1 | 11.6 | 23.3 | 110.0* | 6.9 | 0.0 | 81.1* | 87.5* | 88.9* | 49.4* | 47.3*
CC(C)C[C@H]1CN=C(Nc2ccccc2)N1CCc1ccc(F)cc1 | 56.7* | 75.1* | 119.2* | 14.8 | 0.8 | 104.4* | 127.2* | 80.4* | 102.4* | 71.7*
CC(=O)c1ccc(OCC(=O)Nc2ccccc2N2CCCC2)cc1 | -13.2 | -22.7 | -1.6 | 18.2 | 0.7 | -29.7 | · | · | · | ·
O=C(NCCc1ccccc1)C(=O)NCC1OCCN1S(=O)(=O)c1cc(F)ccc1F (stereo unspecified) | -14.7 | -13.9 | 51.7* | 23.5 | 0.0 | 42.7 | 69.0* | 10.6 | 57.6* | 33.8*
NC(=O)C12NC(Cc3ccccc31)c1ccccc12 (stereo unspecified) | · | · | 1.7 | · | · | -15.8 | · | · | · | ·
N#Cc1ccc(-c2nc3ccc(Br)cc3c(=O)n2O)cc1 | -8.6 | -20.6 | 5.5 | 8.1 | -0.1 | -27.6 | · | · | · | ·
O=C(c1nc2ncccn2n1)N1CCc2ccccc2C1 | -10.4 | 0.2 | 51.2* | 6.8 | -1.6 | 20.6 | 71.2* | 0.3 | 27.8 | 6.1
Cc1cccc(CCN2C(Nc3ccccc3)=NC[C@@H]2CC(C)C)c1 | 31.4 | 49.5* | 127.2* | 26.6 | 1.0 | 106.8* | 111.5* | 87.3* | 102.1* | 80.2*
CCC1(c2ccccc2)NC(=O)N(CC(=O)Nc2ccccc2N2CCCCC2)C1=O (stereo unspecified) | -20.3 | -25.5 | 70.1* | 13.3 | 10.8 | 51.7* | 78.3* | 44.9* | 62.9* | 29.8*
S=c1[nH]nc(-c2ccco2)n1-c1ccc(Br)cc1 | -14.2 | -18.7 | 3.3 | -2.4 | 0.2 | -9.1 | · | · | · | ·
c1ccc2c(c1)CCN(c1nc3cc4c(cc3s1)OCCO4)C2 | -14.7 | -25.1 | 56.0* | 28.2 | 0.8 | 2.7 | 80.6* | 3.0 | 37.8 | 9.6
CCOc1cc(S(=O)(=O)Nc2ccc(Cl)cn2)ccc1Cl | -13.8 | -9.3 | 5.7 | 25.7 | 0.2 | 7.2 | · | · | · | ·
CN1CCN(C2=Cc3ccc(Cl)cc3Sc3ccc(F)cc32)CC1 | 3.9 | 0.9 | 49.1* | 10.9 | 2.4 | 11.9 | 57.0* | 40.8* | 56.8* | 43.7*
Fc1c(F)c(C(F)(F)F)c(F)c(F)c1N/N=C\c1cccs1 | 12.2 | 22.0 | 92.3* | 5.3 | 19.0 | 75.5* | 70.1* | 86.0* | 70.7* | 79.6*
O=C(Nc1ccc(OCc2ccccc2)cc1)c1cccnc1 | 11.9 | -1.4 | 87.8* | 42.0 | 0.7 | 56.7* | 94.5* | 30.5* | 75.4* | 25.7*
COc1ccc2cc(C(=O)CS(=O)(=O)c3ccc(Cl)cc3)c(=O)oc2c1 | · | · | 0.5 | · | · | 6.4 | · | · | · | ·
CSc1nc(N)nc(SCC(=O)c2ccc(C)cc2)c1C#N | -7.1 | 6.2 | 52.2* | 69.2* | 7.2 | 54.1* | 14.6 | 10.3 | 2.6 | 8.3

Screening results deposited in PubChem by several laboratories.
